This passage reports Ratio IC50, inhibition and IC50 results from ChEMBL document CHEMBL2401731, “Synthesis and pharmacological evaluation of 2-aryloxy/arylamino-5-cyanobenzenesulfonylureas as novel thromboxane A₂ receptor antagonists” (Eur J Med Chem, 2013).

Active and inactive are the calls of the source. No cut-off for these calls is given here.

One test is filed under the species Homo sapiens. The test is described as follows: Selectivity index, ratio of IC50 for human thromboxane A2 receptor alpha to IC50 for human thromboxane A2 receptor beta. A digest of the protocol:
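IC50 at TPα divided by IC50 at TPβ. Both IC50s come from U-46619-stimulated Fluo-4 calcium mobilization in HEK293 cells stably expressing each isoform. Mean ± SD of three separate experiments.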

In another test the test system is Platelet. The test is described as follows: Antiplatelet activity against human platelets assessed as inhibition of U-46619-induced platelet aggregation at 10 uM after 1 min. Format: functional, cell-based.
The target in test [1] is T1, Thromboxane A2 receptor (Homo sapiens, UniProt P21731).
T1 sequence (P21731 whole entry): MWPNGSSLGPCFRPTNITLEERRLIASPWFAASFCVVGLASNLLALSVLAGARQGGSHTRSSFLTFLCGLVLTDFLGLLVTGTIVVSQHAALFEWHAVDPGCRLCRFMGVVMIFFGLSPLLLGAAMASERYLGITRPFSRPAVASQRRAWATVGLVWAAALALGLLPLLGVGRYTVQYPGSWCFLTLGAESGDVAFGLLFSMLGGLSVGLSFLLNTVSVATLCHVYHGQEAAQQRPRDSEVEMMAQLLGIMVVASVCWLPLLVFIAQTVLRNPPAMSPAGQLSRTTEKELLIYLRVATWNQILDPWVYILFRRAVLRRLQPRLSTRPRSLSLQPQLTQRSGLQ
The test is described as follows: Antagonist activity at human thromboxane A2 receptor alpha over-expressed in HEK293 cells assessed as inhibition of U-46619-induced intracellular calcium mobilization by fluorescence assay. The format is functional, cell-based. The essentials: (§1)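 HEK293 cells stably expressing HA-tagged TPα or TPβ, grown in DMEM/10% FBS. Trypsinized cells washed in Krebs-HEPES buffer, pH 7.4, loaded 1 h with Fluo-4/AM, rinsed, 150,000 cells/well. Compound at 10^-9 to 10^-5 M final, then stimulated with U-46619. Fluorescence read at 538 nm, calibrated to [Ca2+]i with Triton X-100/EGTA. IC50 from concentration-response curves, three independent experiments.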
Background: Calcium flux is commonly read through the fluorescence of an indicator in the cells.

For test [2], the target named is T1, Thromboxane A2 receptor. The test is described as follows: Antagonist activity at human thromboxane A2 receptor beta over-expressed in HEK293 cells assessed as inhibition of U-46619-induced intracellular calcium mobilization mobilization by fluorescence assay. Format: functional, cell-based. The essentials:
as §1

A short description of test [3]: Antiplatelet activity against human platelets assessed as inhibition of U-46619-induced platelet aggregation at 1 uM after 1 min. Format: functional, cell-based. A digest of the protocol:
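Human platelet-rich plasma is taken from donors free of medication for at least 14 days, obtained at 100×g for 10 min, and adjusted to […] with platelet-poor plasma. Platelets incubated with test sample or 0.1% DMSO at 37 °C for 1 min, then U-46619 added to trigger aggregation. Aggregation measured by light transmission. Means ± SD, n ≥ 2.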

By IC50 is commonly meant the concentration at which inhibition is half-maximal. As to `Cc1ccccc1Oc1ccc(C#N)cc1S(=O)(=O)NC(=O)NC(C)C`, in the test listed under Homo sapiens, the Ratio IC50 is 1.4. Also, in the test with Platelet, the inhibition result was “Active”. Further, the IC50 at Thromboxane A2 receptor [1] was 8.68 µM; at Thromboxane A2 receptor [2], 6.13 µM.

On to `CCCCCNC(=O)NS(=O)(=O)c1cc(C#N)ccc1Oc1ccc(Cl)cc1`, for which the Ratio IC50 in the test listed under Homo sapiens was determined as 0.9. Further, the IC50 on Thromboxane A2 receptor [1] was found to be 8.64 µM; on Thromboxane A2 receptor [2], 8.72 µM.

Regarding `CC(C)NC(=O)NS(=O)(=O)c1cc(C#N)ccc1Oc1ccc(I)cc1`, the Ratio IC50 in the test filed under Homo sapiens came to 1. The IC50 on Thromboxane A2 receptor [1] turned out to be 9.52 µM; at Thromboxane A2 receptor [2] it was 9.49 µM.

On to `CC(C)(C)NC(=O)NS(=O)(=O)c1cc(C#N)ccc1Oc1ccc(Br)cc1`, for which the Ratio IC50 in the test filed under Homo sapiens was 1.1. The concentration for half-maximal inhibition (IC50) on Thromboxane A2 receptor [1] came to 5.88 µM; at Thromboxane A2 receptor [2], 5.31 µM.

Consider `Cc1cccc(Nc2ccc(C#N)cc2S(=O)(=O)NC(=O)NC(C)(C)C)c1`, for which the Ratio IC50 in the test listed under Homo sapiens was found to be 0.7. Also, the inhibition result with Platelet is “Active”. The IC50 turned out to be 0.726 µM in test [3], 1.59 µM on Thromboxane A2 receptor [1] and 2.2 µM at Thromboxane A2 receptor [2].

With `CCCCCNC(=O)NS(=O)(=O)c1cc(C#N)ccc1Oc1ccc(C)cc1`, the Ratio IC50 in the test filed under Homo sapiens stood at 1.4. In addition, the inhibition result in the test on Platelet was “Active”. For the same compound, the results for the IC50 at Thromboxane A2 receptor [1] and at Thromboxane A2 receptor [2] were 0.9 µM and 0.63 µM, respectively.

For the compound `CC(C)(C)NC(=O)NS(=O)(=O)c1cc(C#N)ccc1Oc1ccc(I)cc1`, the Ratio IC50 in the test filed under Homo sapiens amounted to 0.9. Further, the IC50 on Thromboxane A2 receptor [1] came out at 5.52 µM; at Thromboxane A2 receptor [2], 5.54 µM.

Turning to `Cc1cccc(Oc2ccc(C#N)cc2S(=O)(=O)NC(=O)NC(C)(C)C)c1`, the inhibition result with Platelet was “Active”. Moreover, the IC50 turned out to be 0.705 µM in test [3], 1.05 µM at Thromboxane A2 receptor [1] and 0.69 µM at Thromboxane A2 receptor [2].

`Cc1ccccc1Nc1ccc(C#N)cc1S(=O)(=O)NC(=O)NC(C)C`: in the test listed under Homo sapiens, the Ratio IC50 turned out to be 0.7. Moreover, the inhibition result in the test with Platelet was “Active”. Further, the 50% inhibitory concentration (IC50) at Thromboxane A2 receptor [1] turned out to be 7.24 µM; at Thromboxane A2 receptor [2] it was 10.1 µM.

Turning to `CCCCCNC(=O)NS(=O)(=O)c1cc(C#N)ccc1Oc1ccc(F)cc1`, in the test filed under Homo sapiens, the Ratio IC50 was 0.9. Further, the values for the 50% inhibitory concentration (IC50) on Thromboxane A2 receptor [1] and at Thromboxane A2 receptor [2] were 9.43 µM and 9.53 µM, respectively.

`CCCCCNC(=O)NS(=O)(=O)c1cc(C#N)ccc1Oc1ccc(I)cc1`: in the test listed under Homo sapiens, the Ratio IC50 is 1. In addition, the figures for the IC50 at Thromboxane A2 receptor [1] and at Thromboxane A2 receptor [2] were 9.52 µM and 9.49 µM, respectively.

Consider `CC(C)(C)NC(=O)NS(=O)(=O)c1cc(C#N)ccc1Oc1ccc(Cl)cc1`, for which the Ratio IC50 in the test filed under Homo sapiens is 1.1. Moreover, the concentration for half-maximal inhibition (IC50) came to 5.64 µM at Thromboxane A2 receptor [1] and 5.27 µM at Thromboxane A2 receptor [2].

As for `CCCCCNC(=O)NS(=O)(=O)c1cc(C#N)ccc1Oc1ccccc1C`, in the test listed under Homo sapiens, the Ratio IC50 is 1.3. In the test with Platelet, the inhibition entry is “Active”. The values for the 50% inhibitory concentration (IC50) at Thromboxane A2 receptor [1] and on Thromboxane A2 receptor [2] were 2.24 µM and 1.78 µM, respectively.

In the case of `Cc1ccc(Oc2ccc(C#N)cc2S(=O)(=O)NC(=O)NC(C)C)cc1`, in the test listed under Homo sapiens, the Ratio IC50 stood at 2.3. In the test on Platelet, the inhibition entry is “Active”. For the same compound, the half-inhibitory concentration (IC50) at Thromboxane A2 receptor [1] is 3.05 µM; on Thromboxane A2 receptor [2], 1.35 µM.

For the compound `CCCCCNC(=O)NS(=O)(=O)c1cc(C#N)ccc1Nc1ccc(F)cc1`, the Ratio IC50 in the test filed under Homo sapiens was found to be 1.05. Further, the half-maximal inhibitory concentration (IC50) on Thromboxane A2 receptor [1] was determined as 6.78 µM; at Thromboxane A2 receptor [2], 6.45 µM.

As to `CC(C)NC(=O)NS(=O)(=O)c1cc(C#N)ccc1Nc1ccc(F)cc1`, the Ratio IC50 in the test listed under Homo sapiens stood at 1.04. Also, the IC50 at Thromboxane A2 receptor [1] worked out at 8.17 µM; at Thromboxane A2 receptor [2] it was 7.83 µM.

For `CCCCCNC(=O)NS(=O)(=O)c1cc(C#N)ccc1Oc1ccc(Br)cc1`, the Ratio IC50 in the test filed under Homo sapiens amounted to 0.9. The concentration for half-maximal inhibition (IC50) at Thromboxane A2 receptor [1] was 8.52 µM; on Thromboxane A2 receptor [2], 9.54 µM.

Regarding `CC(C)NC(=O)NS(=O)(=O)c1cc(C#N)ccc1Oc1ccc(Br)cc1`, the Ratio IC50 in the test listed under Homo sapiens was found to be 1. For the same compound, the half-inhibitory concentration (IC50) amounted to 9.47 µM at Thromboxane A2 receptor [1] and 9.13 µM at Thromboxane A2 receptor [2].

`Cc1cccc(Oc2ccc(C#N)cc2S(=O)(=O)NC(=O)NC(C)C)c1`: the Ratio IC50 in the test listed under Homo sapiens was 1.4. The inhibition entry with Platelet is “Active”. Moreover, the IC50 amounted to 2.38 µM at Thromboxane A2 receptor [1] and 1.69 µM at Thromboxane A2 receptor [2].

As for `Cc1ccc(Nc2ccc([N+](=O)[O-])cc2S(=O)(=O)NC(=O)NC(C)(C)C)cc1`, in the test filed under Homo sapiens, the Ratio IC50 is 1.1. Moreover, the IC50 in test [3] came to 0.509 µM; on Thromboxane A2 receptor [1], 0.7 µM; on Thromboxane A2 receptor [2], 0.62 µM.

As to `CC(C)NC(=O)NS(=O)(=O)c1cc(C#N)ccc1Oc1ccc(F)cc1`, the Ratio IC50 in the test listed under Homo sapiens stood at 1. Further, the IC50 was found to be 9.62 µM at Thromboxane A2 receptor [1] and 9.3 µM at Thromboxane A2 receptor [2].

As for `Cc1ccccc1Nc1ccc(C#N)cc1S(=O)(=O)NC(=O)NC(C)(C)C`, the inhibition entry in the test with Platelet was “Active”. In addition, the IC50 in test [3] was found to be 0.971 µM; at Thromboxane A2 receptor [1], 2.75 µM; on Thromboxane A2 receptor [2] it was 4.78 µM.

For `Cc1ccc(Nc2ccc(C#N)cc2S(=O)(=O)NC(=O)NC(C)C)cc1`, the Ratio IC50 in the test filed under Homo sapiens amounted to 0.9. The inhibition entry with Platelet is “Active”. Besides, the concentration for half-maximal inhibition (IC50) on Thromboxane A2 receptor [1] stood at 4.11 µM; at Thromboxane A2 receptor [2] it was 4.22 µM.

In the case of `CC(C)(C)NC(=O)NS(=O)(=O)c1cc(C#N)ccc1Nc1ccc(F)cc1`, the Ratio IC50 in the test filed under Homo sapiens was determined as 0.95. For the same compound, the IC50 at Thromboxane A2 receptor [1] is 4.64 µM; on Thromboxane A2 receptor [2], 4.91 µM.

On to `Cc1ccc(Oc2ccc(C#N)cc2S(=O)(=O)NC(=O)NC(C)(C)C)cc1`, for which the inhibition entry with Platelet was “Active”. For the same compound, the IC50 in test [3] was found to be 0.649 µM; at Thromboxane A2 receptor [1] it was 0.75 µM; at Thromboxane A2 receptor [2], 0.68 µM.

Regarding `CC(C)(C)NC(=O)NS(=O)(=O)c1cc(C#N)ccc1Oc1ccc(F)cc1`, in the test listed under Homo sapiens, the Ratio IC50 was found to be 1.2. In addition, the half-maximal inhibitory concentration (IC50) at Thromboxane A2 receptor [1] came to 4.35 µM; on Thromboxane A2 receptor [2], 3.89 µM.

As to `CCCCCNC(=O)NS(=O)(=O)c1cc(C#N)ccc1Nc1ccc(C)cc1`, the Ratio IC50 in the test listed under Homo sapiens was found to be 0.5. Besides, the inhibition entry in the test with Platelet is “Active”. Besides, the IC50 was 1.04 µM at Thromboxane A2 receptor [1] and 2.06 µM at Thromboxane A2 receptor [2].

As to `Cc1ccc(Nc2ccc(C#N)cc2S(=O)(=O)NC(=O)NC(C)(C)C)cc1`, in the test on Platelet, the inhibition result is “Active”. Also, the concentration for half-maximal inhibition (IC50) in test [3] came to 0.504 µM; at Thromboxane A2 receptor [1], 0.85 µM; at Thromboxane A2 receptor [2], 1.04 µM.

As for `Cc1cccc(Nc2ccc(C#N)cc2S(=O)(=O)NC(=O)NC(C)C)c1`, the Ratio IC50 in the test listed under Homo sapiens was determined as 1. Besides, in the test on Platelet, the inhibition result is “Active”. In addition, the IC50 on Thromboxane A2 receptor [1] was found to be 9.5 µM; on Thromboxane A2 receptor [2], 9.11 µM.

Regarding `CC(C)NC(=O)NS(=O)(=O)c1cc(C#N)ccc1Oc1ccc(Cl)cc1`, the Ratio IC50 in the test filed under Homo sapiens was 1.1. The half-maximal inhibitory concentration (IC50) on Thromboxane A2 receptor [1] worked out at 9.46 µM; at Thromboxane A2 receptor [2], 8.49 µM.

As to `CCCCCNC(=O)NS(=O)(=O)c1cc(C#N)ccc1Nc1ccccc1C`, in the test listed under Homo sapiens, the Ratio IC50 was 0.4. Also, the inhibition entry with Platelet is “Active”. Further, the concentration for half-maximal inhibition (IC50) amounted to 3.19 µM on Thromboxane A2 receptor [1] and 7.85 µM on Thromboxane A2 receptor [2].

For the compound `Cc1ccccc1Oc1ccc(C#N)cc1S(=O)(=O)NC(=O)NC(C)(C)C`, in the test on Platelet, the inhibition entry is “Active”. Besides, the 50% inhibitory concentration (IC50) is 0.966 µM in test [3], 3.69 µM on Thromboxane A2 receptor [1] and 1.47 µM on Thromboxane A2 receptor [2].

Consider `CCCCCNC(=O)NS(=O)(=O)c1cc(C#N)ccc1Oc1cccc(C)c1`, for which, in the test filed under Homo sapiens, the Ratio IC50 came to 2. Besides, in the test with Platelet, the inhibition entry is “Active”. Further, the results for the IC50 on Thromboxane A2 receptor [1] and at Thromboxane A2 receptor [2] were 1.33 µM and 0.68 µM, respectively.

As to `CCCCCNC(=O)NS(=O)(=O)c1cc(C#N)ccc1Nc1cccc(C)c1`, the Ratio IC50 in the test listed under Homo sapiens stood at 1.3. In the test on Platelet, the inhibition result is “Active”. For the same compound, the figures for the IC50 on Thromboxane A2 receptor [1] and at Thromboxane A2 receptor [2] were 2.95 µM and 2.33 µM, respectively.
